Compound in data set [1]: O=C(NP(=O)(NN1CCCCC1)NN1CCCCC1)c1ccccc1
Kind of data set: (§1) Inhibition of human BChE by double reciprocal Lineweaver-Burke plot assay. Put shortly: (§2)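 Kinetics used the same Ellman read-out, with substrate varied: acetylthiocholine for AChE, butyrylthiocholine for BChE. Rates were taken as OD min-1 with and without inhibitor. Km and Vmax were derived from double-reciprocal Lineweaver-Burk plots of 1/V against 1/[S].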

Compound in data set [2]: O=C(NP(=O)(NN1CCOCC1)NN1CCOCC1)c1ccccc1
The description is as §1. A digest of the protocol:
as §2

Compound in data set [3]: O=P(O)(NN1CCCCC1)Oc1ccccc1
The description is as §1. Put shortly:
as §2

Compound in data set [4]: O=P(NN1CCOCC1)(NN1CCOCC1)c1ccccc1
The data set is described as §1. Put shortly: as §2

Compound in data set [5]: O=P(NN1CCOCC1)(NN1CCOCC1)Oc1ccccc1
Described as §1. Put shortly:
as §2

Compound in data set [6]: O=C(NP(=O)(NN1CCCCC1)NN1CCCCC1)c1ccccc1
The experiment in a line: (§3) Inhibition of human AChE by double reciprocal Lineweaver-Burke plot assay. A digest of the protocol:
as §2

Compound in data set [7]: O=C(NP(=O)(NN1CCOCC1)NN1CCOCC1)c1ccccc1
The data set is described as §3. Put shortly: as §2

Compound in data set [8]: O=P(O)(NN1CCCCC1)Oc1ccccc1
The description is as §3. A digest of the protocol:
as §2

Compound in data set [9]: O=P(NN1CCOCC1)(NN1CCOCC1)Oc1ccccc1
The description is as §3. A digest of the protocol:
as §2

B1: Cholinesterase (Homo sapiens), P06276 (protein)
chain: MHSKVTIICIRFLFWFLLLCMLIGKSHTEDDIIIATKNGKVRGMNLTVFGGTVTAFLGIPYAQPPLGRLRFKKPQSLTKWSDIWNATKYANSCCQNIDQSFPGFHGSEMWNPNTDLSEDCLYLNVWIPAPKPKNATVLIWIYGGGFQTGTSSLHVYDGKFLARVERVIVVSMNYRVGALGFLALPGNPEAPGNMGLFDQQLALQWVQKNIAAFGGNPKSVTLFGESAGAASVSLHLLSPGSHSLFTRAILQSGSFNAPWAVTSLYEARNRTLNLAKLTGCSRENETEIIKCLRNKDPQEILLNEAFVVPYGTPLSVNFGPTVDGDFLTDMPDILLELGQFKKTQILVGVNKDEGTAFLVYGAPGFSKDNNSIITRKEFQEGLKIFFPGVSEFGKESILFHYTDWVDDQRPENYREALGDVVGDYNFICPALEFTKKFSEWGNNAFFYYFEHRSSKLPWPEWMGVMHGYEIEFVFGLPLERRDNYTKAEEILSRSIVKRWANFAKYGNPNETQNNSTSWPVFKSTEQKYLTLNTESTRIMTKLRAQQCRFWTSFFPKVLEMTGNIDEAEWEWKAGFHRWNNYMMDWKNQFNDYTSKKESCVGL
For the protein B1, the Km in [1] turned out to be 75 µM; in data set [2], 50 µM; in data set [3] it was 67 µM; in data set [4] it was 67 µM; in data set [5], 85 µM. In addition, the Vmax in data set [1] turned out to be 55.6 mM/min; in data set [2], 23.5 mM/min; in data set [3], 27.8 mM/min; in data set [4] it was 71.4 mM/min; in [5], 66.4 mM/min.

B2: Acetylcholinesterase (Homo sapiens), P22303 (protein)
chain: MRPPQCLLHTPSLASPLLLLLLWLLGGGVGAEGREDAELLVTVRGGRLRGIRLKTPGGPVSAFLGIPFAEPPMGPRRFLPPEPKQPWSGVVDATTFQSVCYQYVDTLYPGFEGTEMWNPNRELSEDCLYLNVWTPYPRPTSPTPVLVWIYGGGFYSGASSLDVYDGRFLVQAERTVLVSMNYRVGAFGFLALPGSREAPGNVGLLDQRLALQWVQENVAAFGGDPTSVTLFGESAGAASVGMHLLSPPSRGLFHRAVLQSGAPNGPWATVGMGEARRRATQLAHLVGCPPGGTGGNDTELVACLRTRPAQVLVNHEWHVLPQESVFRFSFVPVVDGDFLSDTPEALINAGDFHGLQVLVGVVKDEGSYFLVYGAPGFSKDNESLISRAEFLAGVRVGVPQVSDLAAEAVVLHYTDWLHPEDPARLREALSDVVGDHNVVCPVAQLAGRLAAQGARVYAYVFEHRASTLSWPLWMGVPHGYEIEFIFGIPLDPSRNYTAEEKIFAQRLMRYWANFARTGDPNEPRDPKAPQWPPYTAGAQQYVSLDLRPLEVRRGLRAQACAFWNRFLPKLLSATDTLDEAERQWKAEFHRWSSYMVHWKNQFDHYSKQDRCSDL
Consider B2, for which the Michaelis-Menten constant (Km) in data set [6] was determined as 45 µM; in data set [7], 49 µM; in data set [8], 51 µM; in data set [9] it was 47 µM. Further, the maximal velocity (Vmax) is 40 mM/min in data set [6], 55.5 mM/min in data set [7], 11.1 mM/min in data set [8] and 37 mM/min in data set [9].

The Km is the substrate concentration at which the rate is half of its maximum. By Vmax is commonly meant the rate approached at saturating substrate.

Source of the values: ChEMBL document CHEMBL1275282, “Synthesis, characterization, oxidative degradation, antibacterial activity and acetylcholinesterase/butyrylcholinesterase inhibitory effects of some new phosphorus(V) hydrazides” (Eur J Med Chem, 2010).
